The test system of one assay is A549. Description: Cytotoxicity against A549 tumor cell line determined by WST-1 assay. As to conditions: Homo sapiens. It counts as functional, cell-based. In outline: (§1)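 Cells exposed to drug for 72 h; surviving cells measured colorimetrically with soluble tetrazolium WST-1. IC50 is the mean of triplicate determinations. HT29 and A549 sourced from ATCC. T24r was derived from T24 bladder carcinoma by prolonged exposure to vinorelbine, PE1001 and doxorubicin, and is multidrug resistant through Pg-P overexpression. A549 is resistant through MRP overexpression.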

Assay [1] has as its target T1, DNA topoisomerase 1 (Homo sapiens) (UniProt P11387).
T1 sequence (whole entry): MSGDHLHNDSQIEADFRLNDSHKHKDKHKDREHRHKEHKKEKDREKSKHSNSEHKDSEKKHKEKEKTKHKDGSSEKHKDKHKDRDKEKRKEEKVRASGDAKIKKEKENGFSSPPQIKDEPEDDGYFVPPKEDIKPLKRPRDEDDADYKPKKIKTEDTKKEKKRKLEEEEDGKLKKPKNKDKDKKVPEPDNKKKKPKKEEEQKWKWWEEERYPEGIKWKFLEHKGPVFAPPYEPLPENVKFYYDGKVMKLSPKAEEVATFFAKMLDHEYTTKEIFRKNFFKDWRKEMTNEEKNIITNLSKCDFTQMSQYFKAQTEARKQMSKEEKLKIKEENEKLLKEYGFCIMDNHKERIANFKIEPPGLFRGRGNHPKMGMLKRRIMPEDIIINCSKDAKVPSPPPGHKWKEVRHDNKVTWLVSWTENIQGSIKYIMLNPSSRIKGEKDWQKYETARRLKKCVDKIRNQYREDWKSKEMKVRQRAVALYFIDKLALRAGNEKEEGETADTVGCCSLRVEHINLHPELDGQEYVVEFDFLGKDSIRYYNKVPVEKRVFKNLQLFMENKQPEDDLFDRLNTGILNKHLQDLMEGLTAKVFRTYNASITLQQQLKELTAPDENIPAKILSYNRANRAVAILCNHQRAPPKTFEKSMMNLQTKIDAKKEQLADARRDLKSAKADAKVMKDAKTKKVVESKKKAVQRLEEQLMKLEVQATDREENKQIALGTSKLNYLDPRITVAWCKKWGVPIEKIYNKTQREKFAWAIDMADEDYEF
Description: Stimulation of pKMp27 DNA cleavage by human DNA topoisomerase I in presence of 0.1 uM of compound. Summed up: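 Human Topo I incubated with supercoiled plasmid pKMp27 DNA and 0.1 µM drug. Products resolved on agarose gel containing ethidium bromide. Nicked DNA fraction quantified and stimulation calculated as (N−N0)/N0, where N and N0 are the nicked fractions with and without drug. Values compiled from quantitative analysis of three gels.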

The subject of another assay is HT-29. Kind of assay: Cytotoxicity against HT-29 tumor cell line determined by WST-1 assay. The class given is functional, cell-based. As to conditions: Homo sapiens. In outline:
as §1

A further assay deals with T-24. Description: Cytotoxicity against T24 tumor cell line determined by WST-1 assay. It counts as functional, cell-based. The following applies: Homo sapiens. Summed up: as §1

Turning to `CC[C@@]1(O)C(=O)OCc2c1cc1n(c2=O)Cc2cc3ccccc3nc2-1` [CAMPTOTHECIN], the figures for the IC50 in the assay with A549, in the assay on HT-29 and in the assay with T-24 were 67 nM, 80 nM and 88 nM, respectively. Besides, the Stimulation in assay [1] was found to be 8.2.
Consider `CC[C@@]1(O)CC(=O)OCc2c1cc1n(c2=O)Cc2cc3c(F)cc(F)cc3nc2-1`, for which the half-inhibitory concentration (IC50) in the assay on A549 stood at 1.9 nM; with HT-29, 10 nM; with T-24, 0.32 nM. Further, the Stimulation in assay [1] turned out to be 30.
On to `CC[C@@]1(O)CC(=O)OCc2c1cc1n(c2=O)Cc2cc3c(F)cccc3nc2-1`, for which the IC50 in the assay with A549 worked out at 17 nM; with HT-29, 20 nM; in the assay on T-24 it was 1.6 nM. In addition, the Stimulation in assay [1] is 18.
The like results for `CC[C@@]1(O)CC(=O)OCc2c1cc1n(c2=O)Cc2cc3cc(F)ccc3nc2-1` were, in that order, 22 nM, 27 nM, 4.5 nM and 17.
In the same order, the values of `CC[C@@]1(O)CC(=O)OCc2c1cc1n(c2=O)Cc2cc3cc(F)c(F)cc3nc2-1` [DIFLOMOTECAN] are 3.4 nM, 8.4 nM, 0.4 nM and 32.
For `CC[C@@]1(O)CC(=O)OCc2c1cc1n(c2=O)Cc2cc3ccccc3nc2-1` [HOMOCAMPTOTHECIN], the IC50 in the assay with A549 was found to be 26 nM; in the assay with HT-29 it was 30 nM; in the assay on T-24, 3.3 nM. Also, in assay [1], the Stimulation is 21.
For the compound `CC[C@@]1(O)CC(=O)OCc2c1cc1n(c2=O)Cc2cc3ccc(F)cc3nc2-1`, the IC50 in the assay on A549 amounted to 2.9 nM; with HT-29, 11 nM; with T-24, 0.17 nM. Moreover, in assay [1], the Stimulation was determined as 29.
In the case of `CC[C@@]1(O)CC(=O)OCc2c1cc1n(c2=O)Cc2cc3cccc(F)c3nc2-1`, the IC50 with A549 is 130 nM; in the assay with HT-29 it was 190 nM; in the assay with T-24, 22 nM. For the same compound, the Stimulation in assay [1] is 7.3.

These data come from ChEMBL document CHEMBL1133737, “Topoisomerase I-mediated antiproliferative activity of enantiomerically pure fluorinated homocamptothecins” (J Med Chem, 2000).
